Assay results reported in PubChem BioAssay AID743257 (The Scripps Research Institute Molecular Screening Center, 2014).
In all, about 2,900 compounds went through this assay and about 1,900 (66%) were called active. The set was probably picked from earlier hits. These entries were drawn from the full list. Unmarked numbers belong to inactive results.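 Rule for the calls: active = mean inhibition across replicates above the hit cutoff set in the primary screen (cut at about 8.5% in these data); inactive = the rest.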

What follows are compounds tested against Disintegrin and metalloproteinase domain-containing protein 17 (Homo sapiens) (UniProt P78536) (assay: ADAM17 inhibitors, hit retest, confirmation, biochemical, QFRET peptide cleavage (AID 743257;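 note: 0% = DMSO wells and 100% = marimastat wells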)). Conditions: recombinant ADAM17, EDANS/DABCYL QFRET peptide cleavage; at 6.95 µM; active compounds read high.
Sequence of Disintegrin and metalloproteinase domain-containing protein 17 (Homo sapiens) (P78536 215-824 limits assumed): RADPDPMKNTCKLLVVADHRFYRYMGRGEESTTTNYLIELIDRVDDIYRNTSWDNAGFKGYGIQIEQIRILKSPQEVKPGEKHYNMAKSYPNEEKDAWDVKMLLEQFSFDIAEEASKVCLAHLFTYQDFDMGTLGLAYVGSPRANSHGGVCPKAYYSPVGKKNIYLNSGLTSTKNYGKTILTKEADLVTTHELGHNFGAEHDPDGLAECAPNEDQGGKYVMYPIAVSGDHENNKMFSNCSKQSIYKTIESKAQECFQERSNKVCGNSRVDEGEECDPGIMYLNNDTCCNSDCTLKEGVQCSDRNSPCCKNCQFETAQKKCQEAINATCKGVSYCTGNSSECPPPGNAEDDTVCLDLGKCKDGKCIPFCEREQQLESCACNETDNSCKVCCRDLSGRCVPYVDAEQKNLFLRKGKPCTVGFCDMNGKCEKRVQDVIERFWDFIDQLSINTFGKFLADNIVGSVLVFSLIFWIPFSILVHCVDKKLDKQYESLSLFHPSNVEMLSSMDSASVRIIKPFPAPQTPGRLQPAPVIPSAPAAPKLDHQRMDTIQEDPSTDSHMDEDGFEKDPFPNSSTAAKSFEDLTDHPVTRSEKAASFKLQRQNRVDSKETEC
In short: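 Assay system – human ADAM17 enzyme, FRET peptide cleavage · Read-out – percent inhibition · Schedule – 30 min preincubation, 3 h reaction · Buffer or medium – 50 mM HEPES buffer, pH 7.5, with 0.01% Brij · Controls – DMSO wells and 1 µM marimastat wells as references · Measured by – fluorescence at ex 359 nm, em 460 nm · Dosing – 6.95 µM compound, single dose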
In the case of `CCOC(=O)CC(SP1(=S)OCC2(CCCCO2)C(C2CCCCO2)O1)C(=O)OCC` (configuration not stated), the inhibition is reported as 24.1% (active). Compound `COC(=O)C1=C(c2ccc(-c3ccccc3)c(F)c2)C[C@@H]2CC[C@H]1N2C(=O)NCc1ccc(F)cc1` has an inhibition of 7.03%.
